What is called inhibition is the share of the control response that was lost under treatment. Broadly, the IC50 is the concentration needed to halve the response being measured.

Assay type in all cases: functional
Test [1] is described as follows: Antagonist activity at nicotinic acetylcholine receptor in rat striatal slices assessed as inhibition of S-(-)-nicotine-induced [3H]dopamine release at 100 nM relative to control. The essentials:
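Probe assay on superfused rat striatal slices: 100 nM analog against 10 μM S-(−)-nicotine-evoked [3H]DA release. Inhibition is expressed as a percentage of the nicotine response without analog, i.e. the fractional release evoked under control conditions. Each value comes from at least 3 independent experiments, each in duplicate (n = 3 rats/analog).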

A short description of test [2]: Antagonist activity at nicotinic acetylcholine receptor in rat striatal slices assessed as inhibition of S-(-)-nicotine-induced [3H]dopamine release. The essentials: (§1)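 Superfused rat striatal slices were stimulated with 10 μM S-(−)-nicotine, with analog present across 1 nM to 10 μM. Evoked [3H]DA overflow was expressed as a percent of tissue [3H] content and compared with nicotine alone. IC50 and Imax came from iterative nonlinear least-squares curve fitting, using 4-6 independent experiments.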

Test [3] is described as follows: Antagonist activity at nicotinic acetylcholine receptor in rat striatal slices assessed as inhibition of S-(-)-nicotine-induced [3H]dopamine release relative to control. The essentials:
as §1

Take `Cc1ccc[n+](CCCC#Cc2cc(C#CCCC[n+]3cccc(C)c3)cc(C#CCCC[n+]3cccc(C)c3)c2)c1.[Br-].[Br-].[Br-]`: the inhibition at 0.1 µM in test [1] was found to be 40%. Besides, the IC50 in test [2] was found to be 0.2 nM. Besides, in test [3], the Imax is 67%.
As for `Cc1ccc[n+](CCCCCCCCCCCC[n+]2cccc(C)c2)c1.[Br-].[Br-]`, the concentration for half-maximal inhibition (IC50) in test [2] amounted to 2 nM. In test [3], the Imax was 78%.
Regarding `CN(CCCC#Cc1cc(C#CCCCN(C)[C@@]2(C)[C@@H]3CC[C@@H](C3)C2(C)C)cc(C#CCCCN(C)[C@@]2(C)[C@@H]3CC[C@@H](C3)C2(C)C)c1)[C@@]1(C)[C@@H]2CC[C@@H](C2)C1(C)C`, the inhibition at 0.1 µM in test [1] is 73%. For the same molecule, in test [2], the IC50 was found to be 107 nM. In addition, the Imax in test [3] came out at 62%.
On the same counts, the results for `CC1(C)CCCC(C)(C)N1CCCCCCCCCCCCCN1C(C)(C)CCCC1(C)C` are 56%, 2.2 nM and 87%.
On the same counts, the results for `CN(CCCCCCCCCCCN(C)[C@@]1(C)[C@@H]2CC[C@@H](C2)C1(C)C)[C@@]1(C)[C@@H]2CC[C@@H](C2)C1(C)C` are 35%, 319 nM and 90%.
Regarding `CC1(C)CCCC(C)(C)N1CCCCCCCCCCCCN1C(C)(C)CCCC1(C)C`, in test [1], the inhibition at 0.1 µM was determined as 36%.
Same read-out and setting: then `CC1(C)CCCC(C)(C)N1CCCCCCCCCCCN1C(C)(C)CCCC1(C)C`, with 22%; and `CC1(C)CCCC(C)(C)N1CCCCCCCCN1C(C)(C)CCCC1(C)C`, with 18%; and `CC1(C)CCCC(C)(C)N1CCCCCCCCCCN1C(C)(C)CCCC1(C)C`, with 5%.
Regarding `CN(CCCCCCCCCCCCCN(C)[C@@]1(C)[C@@H]2CC[C@@H](C2)C1(C)C)[C@@]1(C)[C@@H]2CC[C@@H](C2)C1(C)C`, the inhibition at 0.1 µM in test [1] stood at 52%. The half-maximal inhibitory concentration (IC50) in test [2] is 46 nM. The Imax in test [3] is on record as 83%.
